We go through 4 compounds from ChEMBL document CHEMBL1143542, “Structure-activity relationships of bivalent aminoglycosides and evaluation of their microbiological activities” (2005).

Values after ≈ are worked out from the molar mass of the structure shown.

As a reminder, the MIC is the least concentration at which growth counts as inhibited. Higher therefore signals a need for much substance.

Assay [1] relates to Pseudomonas aeruginosa. Put plainly: Susceptibility testing against Pseudomonas aeruginosa PAE_NUH01; R=Resistant. Format: functional, organism-based. In outline:
(§1)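 Disk diffusion susceptibility profiling of P. aeruginosa reference and clinical isolates against empirically used antipseudomonal antibiotics. Each isolate was categorised as susceptible, intermediate or resistant.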

Assay [2] has as its system Pseudomonas aeruginosa. Nature of the assay: Susceptibility testing against Pseudomonas aeruginosa PAE_NUH03; S=Susceptible. Format: functional, organism-based. In short, it runs like this: (§2)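 Disk diffusion susceptibility profiling against a panel of empirically used antipseudomonal antibiotics. Each strain was categorised as susceptible (S) or intermediate (I).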
For assay [3], the system named is Pseudomonas aeruginosa. Put plainly: Susceptibility testing against Pseudomonas aeruginosa ATCC 27853; S=Susceptible. It is filed as functional, organism-based. In outline:
as §2

In assay [4] the test system is Pseudomonas aeruginosa. Put plainly: Susceptibility testing against Pseudomonas aeruginosa PAE_NUH21; S=Susceptible. It is filed as functional, organism-based. In short, it runs like this: as §2
Assay [5] has as its system Pseudomonas aeruginosa. Put plainly: Susceptibility testing against Pseudomonas aeruginosa PAE_NUH19; S=Susceptible. It is filed as functional, organism-based. In short, it runs like this: as §2
Assay [6] has as its system Pseudomonas aeruginosa. Nature of the assay: Susceptibility testing against Pseudomonas aeruginosa PAE_NUH05; S=Susceptible. Format: functional, organism-based. In short, it runs like this: as §2
The test system of assay [7] is Pseudomonas aeruginosa. Nature of the assay: Susceptibility testing against Pseudomonas aeruginosa PAE_NUH25; S=Susceptible. It is filed as functional, organism-based. In short, it runs like this: as §2
In assay [8] the test system is Pseudomonas aeruginosa. Nature of the assay: Susceptibility testing against Pseudomonas aeruginosa PAE_NUH18; S=Susceptible. It is filed as functional, organism-based. In outline:
as §2

Assay [9] deals with Pseudomonas aeruginosa. Nature of the assay: Susceptibility testing against Pseudomonas aeruginosa PAE_NUH06; S=Susceptible. Format: functional, organism-based. In outline:
as §2

Assay [10] has as its system Pseudomonas aeruginosa. Put plainly: Susceptibility testing against Pseudomonas aeruginosa PAE_NUH22; S=Susceptible. It is filed as functional, organism-based. In short, it runs like this: as §2
In assay [11] the test system is Pseudomonas aeruginosa. Put plainly: Susceptibility testing against Pseudomonas aeruginosa PAE_NUH07; R=Resistant. It is filed as functional, organism-based. In outline:
as §1

The subject of assay [12] is Pseudomonas aeruginosa. Put plainly: Susceptibility testing against Pseudomonas aeruginosa PAE_NUH23; S=Susceptible. Format: functional, organism-based. In short, it runs like this: as §2
The test system of assay [13] is Pseudomonas aeruginosa. Put plainly: Susceptibility testing against Pseudomonas aeruginosa PAE_NUH04; S=Susceptible. It is filed as functional, organism-based. In short, it runs like this: as §2
Assay [14] relates to Pseudomonas aeruginosa. Put plainly: Susceptibility testing against Pseudomonas aeruginosa PAE_NUH20; S=Susceptible. Format: functional, organism-based. In outline:
as §2

For assay [15], the system named is Pseudomonas aeruginosa. Nature of the assay: Susceptibility testing against Pseudomonas aeruginosa PAE_NUH17; S=Susceptible. Format: functional, organism-based. In outline: as §2
In assay [16] the test system is Pseudomonas aeruginosa. Nature of the assay: Susceptibility testing against Pseudomonas aeruginosa PAE_NUH24; S=Susceptible. Format: functional, organism-based. In outline: as §2
Assay [17] has as its system Pseudomonas aeruginosa. Put plainly: Susceptibility testing against Pseudomonas aeruginosa PAE_NUH02; R=Resistant. Format: functional, organism-based. In outline:
as §1

Assay [18] deals with Staphylococcus aureus. Nature of the assay: In vitro minimum inhibitory concentration against Staphylococcus aureus MRSA 3359. Format: functional. In short, it runs like this:
(§3)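 Broth microdilution following CLSI M100-S12. Stocks were 10 mg/mL in water, diluted in Mueller–Hinton broth to a top level of 128, then serially 2-fold in plates. Bacteria in cation-adjusted Mueller–Hinton broth were mixed 1:1 with drug and incubated 16–20 h at 35 °C. MIC was the lowest concentration with no visible growth. Run in duplicate with no-antibiotic and no-inoculum (sterility) controls.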

Assay [19] deals with Pseudomonas aeruginosa. Put plainly: In vitro minimum inhibitory concentration against Pseudomonas aeruginosa PAO-1. Format: functional. In short, it runs like this:
as §3

In assay [20] the test system is Staphylococcus aureus. Nature of the assay: In vitro minimum inhibitory concentration against Staphylococcus aureus ATCC 29213. Format: functional. In outline:
as §3

Assay [21] relates to Pseudomonas aeruginosa. Nature of the assay: In vitro minimum inhibitory concentration against Pseudomonas aeruginosa ATCC 27853. Format: functional. In outline:
as §3

The subject of another assay is Escherichia coli. Put plainly: In vitro minimum inhibitory concentration against Escherichia coli ATCC 25922. It is filed as functional. In outline: as §3
A further assay relates to Enterococcus faecalis. Put plainly: In vitro minimum inhibitory concentration against Enterococcus faecalis 29212. Format: functional. In short, it runs like this:
as §3

The test system of assay [22] is Pseudomonas aeruginosa. Put plainly: Susceptibility testing against Pseudomonas aeruginosa PAE_NUH04; R=Resistant. Format: functional, organism-based. In short, it runs like this:
as §1

In assay [23] the test system is Pseudomonas aeruginosa. Put plainly: Susceptibility testing against Pseudomonas aeruginosa PAE_NUH03; R=Resistant. Format: functional, organism-based. In short, it runs like this: as §1
The test system of assay [24] is Pseudomonas aeruginosa. Nature of the assay: Susceptibility testing against Pseudomonas aeruginosa PAE_NUH06; R=Resistant. Format: functional, organism-based. In short, it runs like this: as §1
In assay [25] the test system is Pseudomonas aeruginosa. Nature of the assay: Susceptibility testing against Pseudomonas aeruginosa PAE_NUH05; R=Resistant. Format: functional, organism-based. In outline:
as §1

Assay [26] has as its system Pseudomonas aeruginosa. Nature of the assay: Minimum inhibitory concentration against Pseudomonas aeruginosa PAE_NUH01. Format: functional. In short, it runs like this:
as §3

Assay [27] relates to Pseudomonas aeruginosa. Put plainly: Minimum inhibitory concentration against Pseudomonas aeruginosa PAE_NUH19. Format: functional. In outline: as §3
For assay [28], the system named is Pseudomonas aeruginosa. Nature of the assay: Minimum inhibitory concentration against Pseudomonas aeruginosa PAE_NUH07. It is filed as functional. In outline: as §3
Assay [29] relates to Pseudomonas aeruginosa. Put plainly: Minimum inhibitory concentration against Pseudomonas aeruginosa PAE_NUH18. It is filed as functional. In outline:
as §3

In assay [30] the test system is Pseudomonas aeruginosa. Nature of the assay: Minimum inhibitory concentration against Pseudomonas aeruginosa PAE_NUH22. It is filed as functional. In short, it runs like this:
as §3

Assay [31] concerns Pseudomonas aeruginosa. Put plainly: Minimum inhibitory concentration against Pseudomonas aeruginosa PAE_NUH04. It is filed as functional. In outline: as §3
Assay [32] has as its system Pseudomonas aeruginosa. Put plainly: Minimum inhibitory concentration against Pseudomonas aeruginosa ATCC 27853. It is filed as functional. In short, it runs like this:
as §3

Assay [33] deals with Pseudomonas aeruginosa. Nature of the assay: Minimum inhibitory concentration against Pseudomonas aeruginosa PAE_NUH05. It is filed as functional. In outline:
as §3

Assay [34] deals with Pseudomonas aeruginosa. Put plainly: Minimum inhibitory concentration against Pseudomonas aeruginosa PAE_NUH25. It is filed as functional. In outline: as §3
Assay [35] concerns Pseudomonas aeruginosa. Nature of the assay: Minimum inhibitory concentration against Pseudomonas aeruginosa PAE_NUH03. Format: functional. In outline: as §3
For assay [36], the system named is Pseudomonas aeruginosa. Put plainly: Minimum inhibitory concentration against Pseudomonas aeruginosa PAE_NUH21. Format: functional. In short, it runs like this: as §3
Assay [37] relates to Pseudomonas aeruginosa. Nature of the assay: Minimum inhibitory concentration against Pseudomonas aeruginosa PAE_NUH20. It is filed as functional. In outline: as §3
In assay [38] the test system is Pseudomonas aeruginosa. Put plainly: In vitro minimum inhibitory concentration against Pseudomonas aeruginosa PAO-1 Minimum inhibitory concentration against Pseudomonas aeruginosa PAO-1. Format: functional. In outline: as §3
Assay [39] concerns Pseudomonas aeruginosa. Put plainly: Minimum inhibitory concentration against Pseudomonas aeruginosa PAE_NUH24. Format: functional. In outline: as §3
The subject of assay [40] is Pseudomonas aeruginosa. Nature of the assay: Minimum inhibitory concentration against Pseudomonas aeruginosa PAE_NUH23. Format: functional. In short, it runs like this: as §3
Assay [41] has as its system Pseudomonas aeruginosa. Nature of the assay: Minimum inhibitory concentration against Pseudomonas aeruginosa PAE_NUH06. It is filed as functional. In short, it runs like this:
as §3

The subject of assay [42] is Pseudomonas aeruginosa. Nature of the assay: Minimum inhibitory concentration against Pseudomonas aeruginosa PAE_NUH17. It is filed as functional. In short, it runs like this:
as §3

For assay [43], the system named is Pseudomonas aeruginosa. Nature of the assay: Minimum inhibitory concentration against Pseudomonas aeruginosa PAE_NUH02. Format: functional. In outline:
as §3

As for `CCN1CCN(C(=O)N[C@@H](C(=O)N[C@@H]2C(=O)N3[C@@H]2SC(C)(C)[C@@H]3C(=O)O)c2ccccc2)C(=O)C1=O.C[C@]1(Cn2ccnn2)[C@H](C(=O)O)N2C(=O)C[C@H]2S1(=O)=O`, the Activity entry is reported as “Resistant” with Pseudomonas aeruginosa [1]; “Susceptible” in the assay on Pseudomonas aeruginosa [2]; “Susceptible” in the assay with Pseudomonas aeruginosa [3]; “Susceptible” in the assay with Pseudomonas aeruginosa [4]; “Susceptible” with Pseudomonas aeruginosa [5]; “Susceptible” in the assay on Pseudomonas aeruginosa [6]. Further, the Activity result in the assay on Pseudomonas aeruginosa [7] is listed as “Susceptible”; with Pseudomonas aeruginosa [8], “Susceptible”; with Pseudomonas aeruginosa [9], “Susceptible”; in the assay with Pseudomonas aeruginosa [10], “Susceptible”; in the assay with Pseudomonas aeruginosa [11], “Resistant”; in the assay with Pseudomonas aeruginosa [12] it was “Susceptible”. The Activity result with Pseudomonas aeruginosa [13] is given as “Susceptible”; in the assay with Pseudomonas aeruginosa [14], “Susceptible”; with Pseudomonas aeruginosa [15], “Susceptible”; with Pseudomonas aeruginosa [16], “Susceptible”; in the assay on Pseudomonas aeruginosa [17], “Resistant”.

Consider `CCN(CCN(CC)C[C@@H](O)CO[C@@H]1[C@@H](O)[C@H](N)C[C@H](N)[C@H]1O[C@H]1O[C@H](CN)[C@@H](O)[C@H](O)[C@H]1N)C[C@@H](O)CO[C@@H]1[C@@H](O)[C@H](N)C[C@H](N)[C@H]1O[C@H]1O[C@H](CN)[C@@H](O)[C@H](O)[C@H]1N`, for which the minimal inhibitory concentration (MIC) in the assay with Staphylococcus aureus [18], with Pseudomonas aeruginosa [19], against Staphylococcus aureus [20], against Pseudomonas aeruginosa [21], in the assay on Escherichia coli and in the assay on Enterococcus faecalis was over 50 µg/mL throughout.

Take `O=C(O)c1cn(C2CC2)c2cc(N3CCNCC3)c(F)cc2c1=O`: the Activity result with Pseudomonas aeruginosa [22] is on record as “Resistant”; in the assay on Pseudomonas aeruginosa [1] it was “Resistant”; in the assay with Pseudomonas aeruginosa [23], “Resistant”; in the assay on Pseudomonas aeruginosa [3], “Susceptible”; with Pseudomonas aeruginosa [4], “Susceptible”; with Pseudomonas aeruginosa [5], “Susceptible”. For the same compound, the Activity result in the assay with Pseudomonas aeruginosa [7] was “Susceptible”; with Pseudomonas aeruginosa [8] it was “Susceptible”; with Pseudomonas aeruginosa [24] it was “Resistant”; in the assay on Pseudomonas aeruginosa [10], “Susceptible”; in the assay on Pseudomonas aeruginosa [11], “Resistant”; in the assay on Pseudomonas aeruginosa [12], “Susceptible”. The Activity entry with Pseudomonas aeruginosa [14] was “Susceptible”; with Pseudomonas aeruginosa [15], “Susceptible”; in the assay on Pseudomonas aeruginosa [16], “Susceptible”; with Pseudomonas aeruginosa [17] it was “Resistant”; with Pseudomonas aeruginosa [25] it was “Resistant”.

In the case of `NC[C@H]1O[C@H](O[C@H]2[C@H](OC[C@H](O)CNCCCCNC[C@@H](O)CO[C@@H]3[C@@H](O)[C@H](N)C[C@H](N)[C@H]3O[C@H]3O[C@H](CN)[C@@H](O)[C@H](O)[C@H]3N)[C@@H](O)[C@H](N)C[C@@H]2N)[C@H](N)[C@@H](O)[C@@H]1O`, the MIC against Pseudomonas aeruginosa [26] is 6.3 µg/mL (≈ 7.46 µM); in the assay with Staphylococcus aureus [18], 16 µg/mL (≈ 18.9 µM); in the assay on Pseudomonas aeruginosa [27] it was 8 µg/mL (≈ 9.47 µM); against Pseudomonas aeruginosa [28], 3.1 µg/mL (≈ 3.67 µM); in the assay with Staphylococcus aureus [20], 1 µg/mL (≈ 1.18 µM); against Pseudomonas aeruginosa [29], 8 µg/mL (≈ 9.47 µM). Further, the MIC in the assay with Pseudomonas aeruginosa [30] is 16 µg/mL (≈ 18.9 µM); in the assay on Pseudomonas aeruginosa [21], 4 µg/mL (≈ 4.73 µM); in the assay on Pseudomonas aeruginosa [31], 3.1 µg/mL (≈ 3.67 µM); in the assay with Pseudomonas aeruginosa [32], 1 µg/mL (≈ 1.18 µM); against Pseudomonas aeruginosa [33] it was 3.1 µg/mL (≈ 3.67 µM); in the assay on Pseudomonas aeruginosa [34] it was 8 µg/mL (≈ 9.47 µM). The MIC in the assay with Escherichia coli is 4 µg/mL (≈ 4.73 µM); against Pseudomonas aeruginosa [35] it was 6.3 µg/mL (≈ 7.46 µM); against Enterococcus faecalis it was over 50 µg/mL; with Pseudomonas aeruginosa [36], 16 µg/mL (≈ 18.9 µM); in the assay on Pseudomonas aeruginosa [37] it was 16 µg/mL (≈ 18.9 µM); against Pseudomonas aeruginosa [38], 2 µg/mL (≈ 2.37 µM). Moreover, the MIC against Pseudomonas aeruginosa [39] worked out at 16 µg/mL (≈ 18.9 µM); with Pseudomonas aeruginosa [40] it was 16 µg/mL (≈ 18.9 µM); with Pseudomonas aeruginosa [41] it was 6.3 µg/mL (≈ 7.46 µM); with Pseudomonas aeruginosa [42], 32 µg/mL (≈ 37.9 µM); in the assay with Pseudomonas aeruginosa [43], 6.3 µg/mL (≈ 7.46 µM).
